Assay results reported in ChEMBL document CHEMBL4392827, “Tryptamine derivatives disarm colistin resistance in polymyxin-resistant gram-negative bacteria” (Bioorg Med Chem, 2019).

Key:
Acinetobacter baumannii [1] = experiment: Potentiation of colistin-induced antimicrobial activity against colistin-resistant Acinetobacter baumannii 4106 assessed as fold reduction in colistin MIC at 60 uM after 18 hrs by broth microdilution assay; assay type: functional
Summary of the method: (§1)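 Checkerboard-style resensitization following adapted CLSI broth microdilution. Bacteria were grown 4–6 h in CAMHB and subcultured to 5×10^5 CFU/mL. Adjuvant was added from DMSO stock and held constant while colistin was serially diluted in the dosed subculture. Plates were incubated stationary at 37°C for 18 h, then MICs were read. Fold reduction was taken relative to the colistin MIC without adjuvant.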

Klebsiella pneumoniae [2] = experiment: Potentiation of colistin-induced antimicrobial activity against colistin-resistant Klebsiella pneumoniae B9 assessed as fold reduction in colistin MIC at 60 uM after 18 hrs by broth microdilution assay; assay type: functional; summary of the method: as §1
Acinetobacter baumannii [3] = experiment: Potentiation of colistin-induced antimicrobial activity against colistin-resistant Acinetobacter baumannii ATCC 17978 expressing mcr1 gene assessed as fold reduction in colistin MIC at 60 uM after 18 hrs by broth microdilution assay; assay type: functional; summary of the method: as §1
Escherichia coli [4] = experiment: Potentiation of colistin-induced antimicrobial activity against colistin-resistant Escherichia coli ATCC 25922 expressing mcr1 gene assessed as fold reduction in colistin MIC at 60 uM after 18 hrs by broth microdilution assay; assay type: functional; summary of the method: as §1
Acinetobacter baumannii [5] = experiment: Toxicity in Acinetobacter baumannii 4106 after 18 hrs by broth microdilution assay; assay type: organism-based; conditions: in vitro
Summary of the method: (§2)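 Single-agent MIC per CLSI broth microdilution. Cells from a 4–6 h culture in cation-adjusted Mueller-Hinton broth adjusted to 5 ×10^5 CFU/mL. Compound (DMSO stock) added to 200 μM top concentration and twofold serially diluted six times, with an untreated control row. Plates sealed and incubated stationary at 37°C for 18 h before MIC read.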

Klebsiella pneumoniae [6] = experiment: Toxicity in Klebsiella pneumoniae B9 after 18 hrs by broth microdilution assay; assay type: organism-based; summary of the method: as §2
Acinetobacter baumannii [7] = experiment: Toxicity in Acinetobacter baumannii ATCC 17978 expressing mcr1 gene after 18 hrs by broth microdilution assay; assay type: organism-based; summary of the method: as §2
Escherichia coli [8] = experiment: Toxicity in Escherichia coli ATCC 25922 after 18 hrs by broth microdilution assay; assay type: organism-based; conditions: in vitro; summary of the method: as §2
Acinetobacter baumannii [9] = experiment: Potentiation of colistin-induced antimicrobial activity against colistin-resistant Acinetobacter baumannii isolate 3941 assessed as fold reduction in colistin MIC at 60 uM after 18 hrs by broth microdilution assay; assay type: functional; summary of the method: as §1
Acinetobacter baumannii [10] = experiment: Potentiation of colistin-induced antimicrobial activity against colistin-resistant Acinetobacter baumannii isolate 3942 assessed as fold reduction in colistin MIC at 60 uM after 18 hrs by broth microdilution assay; assay type: functional; summary of the method: as §1
Acinetobacter baumannii [11] = experiment: Potentiation of colistin-induced antimicrobial activity against colistin-resistant Acinetobacter baumannii isolate 4112 assessed as fold reduction in colistin MIC at 60 uM after 18 hrs by broth microdilution assay; assay type: functional; summary of the method: as §1
Klebsiella pneumoniae [12] = experiment: Potentiation of colistin-induced antimicrobial activity against colistin-resistant Klebsiella pneumoniae isolate A5 assessed as fold reduction in colistin MIC at 60 uM after 18 hrs by broth microdilution assay; assay type: functional; summary of the method: as §1
Klebsiella pneumoniae [13] = experiment: Potentiation of colistin-induced antimicrobial activity against colistin-resistant Klebsiella pneumoniae isolate C3 assessed as fold reduction in colistin MIC at 60 uM after 18 hrs by broth microdilution assay; assay type: functional; summary of the method: as §1
Acinetobacter baumannii [14] = experiment: Potentiation of colistin-induced antimicrobial activity against colistin-sensitive Acinetobacter baumannii 5075 assessed as fold reduction in colistin MIC at 60 uM after 18 hrs by broth microdilution assay; assay type: functional
Summary of the method: (§3)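 Bacteria grown 4–6 h in cation-adjusted Mueller-Hinton broth and diluted to 5 ×10^5 CFU/mL. Adjuvant from DMSO stock held at fixed 60 μM while colistin is twofold serially diluted in the same adjuvant-dosed broth. Plates sealed and kept stationary at 37°C for 18 h. Colistin MIC read and fold reduction taken relative to colistin alone.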

Acinetobacter baumannii [15] = experiment: Potentiation of colistin-induced antimicrobial activity against Acinetobacter baumannii ATCC 17978 assessed as fold reduction in colistin MIC at 60 uM after 18 hrs by broth microdilution assay; assay type: functional; summary of the method: as §3
Escherichia coli [16] = experiment: Potentiation of colistin-induced antimicrobial activity against Escherichia coli ATCC 25922 assessed as fold reduction in colistin MIC at 60 uM after 18 hrs by broth microdilution assay; assay type: functional; summary of the method: as §3
Klebsiella pneumoniae [17] = experiment: Potentiation of colistin-induced antimicrobial activity against Klebsiella pneumoniae ATCC BAA-2146 expressing NDM1 gene assessed as fold reduction in colistin MIC at 60 uM after 18 hrs by broth microdilution assay; assay type: functional; summary of the method: as §3

| Compound | fold change (FC) (Acinetobacter baumannii [1]) | fold change (FC) (Klebsiella pneumoniae [2]) | fold change (FC) (Acinetobacter baumannii [3]) | fold change (FC) (Escherichia coli [4]) | MIC (Acinetobacter baumannii [5]) [µM] | MIC (Klebsiella pneumoniae [6]) [µM] | MIC (Acinetobacter baumannii [7]) [µM] | MIC (Escherichia coli [8]) [µM] | fold change (FC) (Acinetobacter baumannii [9]) | fold change (FC) (Acinetobacter baumannii [10]) | fold change (FC) (Acinetobacter baumannii [11]) | fold change (FC) (Klebsiella pneumoniae [12]) | fold change (FC) (Klebsiella pneumoniae [13]) | fold change (FC) (Acinetobacter baumannii [14]) | fold change (FC) (Acinetobacter baumannii [15]) | fold change (FC) (Escherichia coli [16]) | fold change (FC) (Klebsiella pneumoniae [17]) |
| --- | --- | --- | --- | --- | --- | --- | --- | --- | --- | --- | --- | --- | --- | --- | --- | --- | --- |
| O=C(NCCc1c[nH]c2cc(F)ccc12)c1cc(Br)c(Br)[nH]1 | 512 | 64 | 32 | 8 | > 200 | > 200 | > 200 | > 200 | 512 | 512 | 512 | 256 | 512 | 2 | 2 | 2 | 2 |
| O=C(NCCCc1c[nH]c2ccccc12)c1cc(Br)c(Br)[nH]1 | 512 | 4096 | 32 | 16 | > 200 | > 200 | > 200 | > 200 | 256 | 256 | 256 | 256 | 1024 | 4 | 4 | 2 | 2 |
| O=C(NCc1ccc2cc[nH]c2c1)c1cc(Br)c(Br)[nH]1 | 256 | 2048 | 32 | 8 | > 200 | > 200 | > 200 | > 200 | 128 | 128 | 256 | 256 | 512 | 2 | 2 | 2 | 0 |
| O=C(NCCc1c[nH]c2ccccc12)c1cc(Br)c(Br)[nH]1 | 512 | 2048 | 32 | 8 |  |  |  |  | 256 | 512 | 512 | 256 | 1024 | 2 | 4 | 4 | 2 |
| O=C(NCc1cc2ccccc2[nH]1)c1cc(Br)c(Br)[nH]1 | 2048 | 4096 | 32 | 16 | > 200 | > 200 | > 200 | > 200 | 256 | 256 | 512 | 512 | 2048 | 2 | 2 | 2 | 0 |
